{"source": "paper PMC11601626", "about": "(bioRxiv, 2024)", "key": {"[1]": {"tested_on": "HeLa cells (control and ∆PHRF1)", "experiment": "Zeocin DNA damage recovery assay, γH2A.X intensity/nucleus, HeLa", "assay_type": "cell-based, human", "details": "qGAM; 50 μg/mL zeocin 30 minutes, washout 0-26 h; p-value 4.79x10-5 (Wald)"}, "[2]": {"molecular_target": "unmodified biotinylated nucleosome (EpiCypher) (human) (UniProt P68431)", "experiment": "BLI"}, "HCT116 cells [3]": {"tested_on": "HCT116 cells", "experiment": "Live-cell imaging growth analysis", "assay_type": "cell-based, human", "details": "∆PHRF1 HCT116 cells, complemented; no zeocin; Incucyte, one week; n = 3", "summary_of_the_method": "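Control+EV, ∆PHRF1+EV and WT- or P221L-complemented ∆PHRF1 lines were grown in McCoy's 5A with 10% FBS and penicillin/streptomycin at 37°C, 5% CO₂. They were harvested near 70% confluence and seeded at 1,000 cells/well in biological triplicate. Imaging began immediately: every 4 h for one week, 10X objective, four fields per well. Confluence was scored as percentage of area occupied by cells.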"}, "HCT116 cells [4]": {"tested_on": "HCT116 cells", "experiment": "Colony formation assay under zeocin", "assay_type": "cell-based, human", "details": "∆PHRF1 HCT116 cells, complemented; effect greater with WT than P221L", "summary_of_the_method": "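Cells were Control+EV, ∆PHRF1+EV, and ∆PHRF1 complemented with 3XFlag-PHRF1 WT or P221L. They were harvested near 70% confluence and seeded at 500 cells/well in biological triplicate, then left to adhere overnight at 37°C. Medium was replaced with zeocin at 0, 0.375, 0.75 and 1.5 µg/mL for 9 days undisturbed. Cells were fixed in 4% formaldehyde and stained with 0.5% crystal violet; growth area was measured per imaged well.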"}, "GST-PHRF1^RP(P221L)": {"tested_on": "GST-PHRF1^RP(P221L)", "experiment": "Histone peptide microarray with GST-PHRF1^RP", "assay_type": "binding, human", "details": "over 300 differentially-modified histone peptides"}, "[5]": {"tested_on": "biotinylated unmodified nucleosomes", "experiment": "Biolayer interferometry", "assay_type": "binding", "details": "BLI; protein 25 to 1.625 μM; pH 7.0; 37°C; KD n.d."}, "H3 (1–20)-FAM": {"tested_on": "H3 (1–20)-FAM", "experiment": "Histone peptide fluorescence polarization", "assay_type": "binding", "details": "protein 50 to 0.0061 μM, pH 8.0, KD n.d."}, "[6]": {"tested_on": "differentially modified biotinylated nucleosomes", "experiment": "Nucleosome pulldown assay", "assay_type": "binding", "details": "2.5 pmol protein, 12.5 pmol nucleosomes, pH 7.5, 4°C overnight", "summary_of_the_method": "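Binding buffer: 50 mM Tris-HCl pH 7.5, 150 mM NaCl, 0.5% BSA, 0.1% NP-40, 10% glycerol. GST-PHRF1 RP, PHD or RP(P221L) was mixed with the modified biotinylated nucleosomes. Beads were washed three times in binding buffer, 5 min each at 4°C with rotation, then taken up in SDS loading dye. Immunoblots used anti-GST for PHRF1 and anti-H3 for nucleosome presence.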"}, "[7]": {"tested_on": "differentially modified biotinylated nucleosomes", "experiment": "dCypher nucleosome alphascreen binding assay", "details": "GST-PHRF1^RP 3 nM, nucleosomes 10 nM, duplicate"}}, "data": [{"molecule": "Cc1c(N)nc([C@H](CC(N)=O)NC[C@H](N)C(N)=O)nc1C(=O)N[C@H](C(=O)N[C@H](C)[C@@H](O)[C@H](C)C(=O)N[C@H](C(=O)NCCC1=N[C@@H](c2nc(C(=O)NCCCCN=C(N)N)cs2)CS1)[C@@H](C)O)[C@@H](O[C@@H]1O[C@@H](CO)[C@@H](O)[C@H](O)[C@@H]1O[C@H]1O[C@H](CO)[C@@H](O)[C@H](OC(N)=O)[C@@H]1O)c1cnc[nH]1", "note": "[zeocin, phleomycin D1]", "values": [{"measurement": "Parametric Coefficient, γH2A.X intensity/nucleus, ∆PHRF1 vs Control", "setting": "[1]", "result": "−345.25"}]}, {"molecule": "GST-PHRF1^RP (RING-PHD region of PHRF1, residues 107-232) (from UniProt Q9P1Y6 107-232) (domain or fragment)", "values": [{"measurement": "Kd", "setting": "[2]", "result": 1010, "unit": "nM"}]}, {"molecule": "3XFlag-PHRF1^P221L: 3XFlag-tagged PHRF1 P221L mutant expressed by lentivirus in HCT116 ∆PHRF1 cells", "values": [{"measurement": "rescue of growth under normal conditions, in words", "setting": "HCT116 cells [3]", "result": "partially rescuing the growth phenotype"}, {"measurement": "rescue of colony growth at 0.375 μg/mL zeocin, in words", "setting": "HCT116 cells [4]", "result": "partial rescue of growth"}]}, {"molecule": "3XFlag-PHRF1^WT: N-terminally 3XFlag-tagged PHRF1 expressed by lentivirus in HCT116 ∆PHRF1 cells", "values": [{"measurement": "rescue of growth under normal conditions, in words", "setting": "HCT116 cells [3]", "result": "largely rescued the growth defects"}, {"measurement": "rescue of colony growth at 0.375 μg/mL zeocin, in words", "setting": "HCT116 cells [4]", "result": "partial rescue of growth"}]}, {"molecule": "GST-PHRF1^RP(P221L): GST-PHRF1^RP with P221 mutated to leucine (protein, left off: GST, end not stated, kept) SCPICLNAFRDQAVGTPENCAHYFCLDCIVEWSKNANSCPVDRTLFKCICIRAQFGGKILRKIPVENTKASEEEEDPTFCEVCGRSDREDRLLLCDGCDAGYHMECLDPPLQEVLVDEWFCPECAA", "values": [{"measurement": "binding to histone peptides, in words", "setting": "GST-PHRF1^RP(P221L)", "result": "virtually no binding to any histone peptide on the microarray"}, {"measurement": "binding to nucleosomes, in words", "setting": "[5]", "result": "no detectable binding to nucleosomes"}, {"measurement": "binding to H3 1–20(FAM), in words", "setting": "H3 (1–20)-FAM", "result": "little to no observable binding"}, {"measurement": "nucleosome interaction of P221L mutant, in words", "setting": "[6]", "result": "abolished all nucleosome interaction"}]}, {"molecule": "GST-PHRF1^RP: GST-tagged PHRF1 RING-PHD region, residues 107–232 of PHRF1 (protein, left off: GST, end not stated, kept) SCPICLNAFRDQAVGTPENCAHYFCLDCIVEWSKNANSCPVDRTLFKCICIRAQFGGKILRKIPVENTKASEEEEDPTFCEVCGRSDREDRLLLCDGCDAGYHMECLDPPLQEVPVDEWFCPECAA", "values": [{"measurement": "nucleosome binding, H3K9me3 versus unmodified, in words", "setting": "[7]", "result": "heightened binding"}]}]}
